Lmaj promast – Leishmania major promastigote growth inhibition; Leishmania major promastigotes, resazurin fluorescence viability; inhibition, % at 10 µM; 9% of 200,000 active; in the data active = inhibition above about 50%;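 note: promastigotes grown with compound for 44 hours at 28 °C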
PMI act hi M6P – activators of human phosphomannose isomerase at near-saturating mannose 6-phosphate; P34949; coupled PMI enzyme assay, resazurin fluorescence, 20 min; active compounds read high; 1 = untreated enzyme, 0 = substrate-free blank; activation factor at 20 µM; 0.34% of 190,000 active;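 active = activation factor of 2 or more at 20 µM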
Target sequence (P34949 whole entry, looked up): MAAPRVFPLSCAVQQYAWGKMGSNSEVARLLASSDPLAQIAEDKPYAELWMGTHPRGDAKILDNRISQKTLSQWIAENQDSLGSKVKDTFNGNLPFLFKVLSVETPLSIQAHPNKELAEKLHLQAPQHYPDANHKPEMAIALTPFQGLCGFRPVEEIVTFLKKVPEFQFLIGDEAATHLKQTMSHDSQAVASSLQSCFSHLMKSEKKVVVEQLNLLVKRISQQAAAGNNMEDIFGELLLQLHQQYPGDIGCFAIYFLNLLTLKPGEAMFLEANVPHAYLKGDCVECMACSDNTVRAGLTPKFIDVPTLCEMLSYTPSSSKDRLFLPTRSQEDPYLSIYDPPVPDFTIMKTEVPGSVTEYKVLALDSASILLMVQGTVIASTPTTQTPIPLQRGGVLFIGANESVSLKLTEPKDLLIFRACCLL
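Material: human phosphomannose isomerase with PGI, G6PDH, diaphorase coupling enzymes. Quantity: 15 ng/mL PMI. Medium: HEPES pH 7.4 buffer with MgCl2 and Tween-20. Reagent: Near-saturating mannose-6-phosphate, 1.0 mM. Compound: 20 µM single dose. Times: enzyme reaction with compound 20 min at room temperature. Detection: resorufin fluorescence at Ex 544/Em 590 nm.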
PMI activator – phosphomannose isomerase (human) activation; purified human PMI, coupled resazurin fluorescence, 20 min; active compounds read high; 1 = vehicle control, 0 substrate-free wells; activation factor at 20 µM; AID 1214; P34949; 0.005% of 190,000 active;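 active = activation factor of 2 or more at 20 µM, relative to plate controls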
HCT116 PTEN-null – suppresses growth of cells with PTEN deletion; HCT116 PTEN-null viability, CellTiter-Glo, 60 h; active compounds read low; viability, % at 10 µM; 1.2% of 140,000 active;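 active = viability at or below a set limit, 4 SD under the median of all tested compounds, cut at about 3.7% in these data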;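 note: PTEN knockout HCT116 line with beta catenin targeted HCT116 as companion control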
bCat KO growth – beta-catenin-lacking colon tumor cell growth suppression. HCT116 beta-catenin knockout viability, CellTiter-Glo, 60 h; active compounds read low. viability, % at 10 µM. 1.5% of 140,000 active. AID 818;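 active = viability at or under a set limit, the compound median less 4 SD, cut at about 6% in these data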;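 note: 0% = Hyamine 1622 control at 20 µM and 100% = untreated cell control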
* marks the source's active call; other numbers are inactive results; / = not tested or not shown. Rows were chosen to be rich in hits. Some 9.6% of all compounds tested hit in one or more screens of this group.

SMILES	Lmaj promast	PMI act hi M6P	PMI activator	HCT116 PTEN-null	bCat KO growth
Cc1c(CCOC(=O)CC23CC4CC(CC(C4)C2)C3)sc[n+]1Cc1ccccc1	100*	1.1	1	56	52
COc1ccc(NC(=O)c2cccc([N+](=O)[O-])c2)cc1	3	1	1	/	/
O=C(COC(=O)c1ccc(F)c(S(=O)(=O)N2CCCCC2)c1)NCc1ccc(F)cc1	-2	1	1	/	/
CC(C)(C)c1cc(Cc2ccccc2)[nH]n1	-4	1.1	1	96	105
COc1cccc2[nH]c3c(N4CCCC(C)C4)ncnc3c12 (stereo unspecified)	99*	0.9	1	67	56
O=C(Oc1ccccc1/C=C\C(=O)c1cc2ccccc2o1)c1ccccc1	92*	0.9	0.8	2.4*	2.3*
COC(=O)c1ccc(C(=O)OC)c(NC(=O)COC(=O)C2CC2C)c1 (stereo unspecified)	76*	1	0.9	101	94
CC1CCCCN1S(=O)(=O)c1ccc(C(=O)Nc2nnc(-c3ccncc3)o2)cc1 (stereo unspecified)	8	1.3	1.4	/	/
Cc1ccc(-c2nnc(Nc3ccccc3)c3ccccc23)cc1S(=O)(=O)NCC1CCCO1 (stereo unspecified)	80*	0.9	0.9	68	77
Cc1csc(NC(=O)CSc2nnc(-c3ccccn3)n2-c2ccc(C)c(C)c2)n1	68*	1	1	93	87
COc1ccc(NC(=S)N2CCN(CCN3C(=O)c4cccc5cccc(c45)C3=O)CC2)cc1	-6	1	1	/	/
CCc1nnc(NC(=O)CSc2nnc(COc3ccccc3)n2-c2ccc(C)cc2)s1	-2	0.9	0.9	84	93
Cc1ccc(-n2c(C)cn(C(=O)c3ccccc3)c2=S)cc1	16	1.1	1.1	85	73
Cc1ccnc(NS(=O)(=O)c2ccc(NS(=O)(=O)c3ccccc3)cc2)n1	-3	0.9	0.9	99	93
O=C([C@H](Cc1ccccc1)NS(=O)(=O)c1ccc(Cl)cc1)N1CC[C@@]2(O)CCCC[C@H]2C1	13	1	1	48	68
CCCCNC(=S)Nc1ccc2nc3n(c(=O)c2c1)CCCCC3	51*	1.1	1	99	85
CCOc1ccc(C(=O)NCCN2CCOCC2)cc1	-5	1	1	/	/
COc1ccc(-n2cc(CNCC3CCOCC3)c(-c3cccc(F)c3)n2)cc1	87*	1	0.9	/	/
O=C(COc1cccc2cccnc12)Nc1nccs1	8	1	0.9	110	101
N#Cc1c(NCCN)nc(-c2ccco2)c2c1CCCC2	100*	0.9	0.9	6	6
Cc1ccc(NC(=O)CN2C(=O)NC(C)(c3ccc(Cl)cc3)C2=O)cc1S(=O)(=O)N1CCOCC1 (stereo unspecified)	56*	1.1	1	33	38
CC(C)NC(=O)c1ccccc1NC(=O)Cc1ccc([N+](=O)[O-])cc1	1	1.1	1.2	/	/
Cn1c(N)c(C(=O)COC(=O)c2ccc(Cl)c(S(=O)(=O)N3CCCCC3)c2)c(=O)n(C)c1=O	88*	1	0.9	84	74
CCSCCc1nnc(NC(=O)Nc2cccc(C(F)(F)F)c2)s1	5	1	1	3.7*	4.5*
Cc1ccc(C(C(=O)NC2CCCCC2)N(Cc2cccnc2)C(=O)C2COc3ccccc3O2)o1 (stereo unspecified)	64*	0.9	0.9	67	79
SMILES	Lmaj promast	PMI act hi M6P	PMI activator	HCT116 PTEN-null	bCat KO growth
Cc1ccc(C(=O)NCC(=O)OCC(=O)Nc2cc(C)c(C)cc2[N+](=O)[O-])cc1	41	0.9	1	99	86
O=[N+]([O-])c1ccccc1S(=O)(=O)NC1CCCC1	-2	1	1	/	/
CN(CC1CCCO1)S(=O)(=O)c1ccc(C(=O)Nc2nc(-c3ccccn3)cs2)cc1 (stereo unspecified)	100*	1	1	8	3.9*
O=C(C1=C[C@@H](c2csc3ccccc23)C[C@@H](OCc2ccc(CO)cc2)O1)N1CCN(Cc2ccccc2)CC1	51*	0.8	0.9	/	/
C#CCNC(=O)C1=C[C@@H](c2coc3ccccc3c2=O)C[C@@H](OCc2ccc(CO)cc2)O1	-3	1.1	1	/	/
COc1cccc(OC)c1-c1nn2c(-c3cc(-c4ccccc4)n[nH]3)nnc2s1	61*	1.2	1	66	74
Cc1sc2nc(CN(C(=O)NC3CCCCC3)C3CCCC3)[nH]c(=O)c2c1C	43	1	1	91	88
O=C(NNC(=O)c1cccs1)c1ccc(Cl)c(Cl)c1	-5	1.1	1	87	92
Cc1ccc(-c2nnc(CSc3nnc(COc4ccccc4)n3-c3ccccc3)o2)cc1	41	1	1	48	53
COc1ccccc1-c1c(C(F)(F)F)oc2cc(OCC(=O)Nc3ccccc3C(F)(F)F)ccc2c1=O	-2	1	0.9	84	87
Cc1cc(C)n(-c2ccc(C(=O)OCC(=O)Nc3cc(Cl)ccc3[N+](=O)[O-])cc2)n1	59*	1	1.1	86	82
Cc1cc2ncn(CC(O)COC3CCCCC3)c2cc1C (stereo unspecified)	-1	1	1	81	90
Cc1ccc(C(=O)N/N=C2/NC(=O)CC(C(=O)Nc3ccccc3)S2)cc1 (stereo unspecified)	18	1	0.9	89	93
CC(=O)CSc1nc2cc3c(cc2cc1C#N)OCCO3	22	2*	1.5	/	/
NC(=S)N/N=C/c1ccc(Br)o1	-4	1	1.1	/	/
C=CCNc1nc(N)c(C(=C(C#N)C#N)c2ccc(Br)cc2)s1	20	1	0.9	30	50
CN1CCCN(C(c2ccccc2)c2ccc(Cl)cc2)CC1 (stereo unspecified)	99*	1.1	1.2	16	17
Cc1ccc(NC(=O)Cn2c(=O)cnc3ccccc32)cc1S(=O)(=O)N(C)C	-2	1	0.9	86	79
Cn1nc(-c2ccc(Cl)cc2)c2cc(C(=O)NCCCN3CCCC3)sc21	100*	1	1	1.7*	1.5*
O=C(C1=NNCC1c1ccc(Cl)cc1)C1CO1 (stereo unspecified)	0	1.1	0.9	2.1*	2.2*
C#CCn1c(=NC(=O)c2sc3ccccc3c2Cl)sc2cc(S(N)(=O)=O)ccc21	-6	1.1	0.9	12	13
CCN(CC)S(=O)(=O)c1cc(NC(=O)CCNC(=O)c2ccccc2Cl)ccc1C	9	1	1	94	89
COc1cc(/C=N/NC(=S)Nc2cccc(S(=O)(=O)N(C)C)c2)cc(OC)c1O	4	0.8	0.7	84	85
Cc1ccc(Cl)c(NC(=O)COC(=O)c2ccccc2C(=O)c2ccc(Cl)c([N+](=O)[O-])c2)c1Cl	29	0.9	1	2.0*	2.1*
COC(=O)C1=CN(C2CC2)C=C(C(=O)OC)C1c1ccc(C(F)(F)F)cc1	88*	0.9	0.9	/	/
COc1ccc(C[C@H]2CN3C(=NC[C@H]3C)N2CCNC(=O)c2ccc(C)c(Br)c2)cc1	53*	1	1	/	/
COc1ccc(N2CCN(C(=O)Cn3c(=O)[nH]c4ccsc4c3=O)CC2)cc1	23	1	1	97	94
Cc1c(C(O)CN2CCN(Cc3ccc4c(c3)OCO4)CC2)c2ccccc2n1C (stereo unspecified)	100*	0.9	0.8	58	65

High-throughput results: PubChem, several laboratories
